Assay results reported in ChEMBL document CHEMBL4364256, “Design, synthesis and biological evaluation of antimicrobial diarylimine and -amine compounds targeting the interaction between the bacterial NusB and NusE proteins” (Eur J Med Chem, 2019).
≈ marks a conversion by molar mass, not a printed value. Calls of active or inactive are those of the source.

Experiments:
Streptococcus pneumoniae = assay: Antimicrobial activity against Streptococcus pneumoniae ATCC 49619 incubated for 20 hrs by microdilution method; type: functional; conditions: ATCC 49619, 20 h
Method in brief: (§1)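 Broth microdilution MIC testing done following CLSI guidelines.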

Pseudomonas aeruginosa = assay: Antimicrobial activity against Pseudomonas aeruginosa ATCC 27853 incubated for 20 hrs by microdilution method; type: functional; conditions: ATCC 27853, 20 h; method in brief: as §1
Acinetobacter baumannii = assay: Antimicrobial activity against Acinetobacter baumannii ATCC 19606 incubated for 20 hrs by microdilution method; type: functional; conditions: ATCC 19606 = CIP 70.34 = JCM 6841, 20 h; method in brief: as §1
Enterococcus faecium = assay: Antimicrobial activity against Enterococcus faecium ATCC 19433 incubated for 20 hrs by microdilution method; type: functional; conditions: ATCC 19433, 20 h; method in brief: as §1
Staphylococcus aureus [1] = assay: microbe, parasite or virus in culture; conditions: ATCC 25923, 20 h
[2] = microbe, parasite or virus in culture; conditions: Enterobacter cloacae, ATCC 13047, 20 h
Bacteria = assay: Binding affinity to bacterial NusB assessed as change in chiral structure at 2 ug/ml by circular dichroism spectroscopic analysis
Method in brief: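 Circular dichroism spectra were recorded on NusB at 2.0 µg/mL in neutral phosphate buffer, alone and after mixing with compound at a 1:1 ratio. Binding was read as a change in the spectrum.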

Bacillus subtilis = assay: Inhibition of N-terminal LgBiT-fused Bacillus subtilis NusB expressed in Escherichia coli BL21(DE3)pLysS interaction with C- terminal SmBiT-fused Bacillus subtilis NusE expressed in Escherichia coli BL21(DE3)pLysS at 100 uM preincubated for 10 mins followed by NusE addition and measured after 10 mins by nano-glo luciferase assay relative to control
Method in brief: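 NusB and NusE were mixed 1:1 at 1 µM in PBS, with compound at 100 µM. The read-out was percent inhibition of the NusB-NusE interaction.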

Staphylococcus aureus [3] = assay: microbe, parasite or virus in culture; conditions: ATCC 29213, 20 h
[4] = Therapeutic index, ratio of CC50 for human A549 cells to 1/2 times MIC for Staphylococcus aureus ATCC 25923; type: toxicity; conditions: read-out: TI
[5] = test system: Enterococcus casseliflavus; assay: Antimicrobial activity against Enterococcus casseliflavus ATCC 25788 incubated for 20 hrs by microdilution method; type: functional; conditions: ATCC 25788, 20 h; method in brief: as §1
Staphylococcus aureus [6] = assay: Antimicrobial activity against CA-methicillin-resistant Staphylococcus aureus W47 ST30 incubated for 20 hrs by microdilution method; type: functional; conditions: W47 ST30, 20 h
Method in brief: (§2)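 MIC determined by microdilution following Clinical & Laboratory Standards Institute (CLSI) guidelines, read in µg/mL, against a panel of hospital- and community-acquired MRSA strains.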

Staphylococcus aureus [7] = assay: Antimicrobial activity against Staphylococcus aureus HA W235 ST5 incubated for 20 hrs by microdilution method; type: functional; conditions: HA W235 ST5, 20 h; method in brief: as §2
Staphylococcus aureus [8] = assay: Antimicrobial activity against Staphylococcus aureus ATCC BAA44 incubated for 20 hrs by microdilution method; type: functional; conditions: ATCC BAA44, 20 h; method in brief: as §2
Staphylococcus aureus [9] = assay: Antimicrobial activity against CA-methicillin-resistant Staphylococcus aureus W46 ST59 incubated for 20 hrs by microdilution method; conditions: W46 ST59, 20 h
[10] = Apparent permeability across apical to basolateral side in human Caco2 cells by LC-MS/MS analysis; type: ADME, cell-based; conditions: Caco-2
[11] = Cytotoxicity against human HaCaT cells assessed as reduction in cell viability after 48 to 72 hrs by MTT assay; type: cell-based
Staphylococcus aureus [12] = assay: Antimicrobial activity against Staphylococcus aureus USA300/ST8 incubated for 20 hrs by microdilution method; conditions: USA300 ST8, 20 h
[13] = test system: Staphylococcus epidermidis; assay: Antimicrobial activity against Staphylococcus epidermidis ATCC 12228 incubated for 20 hrs by microdilution method; type: functional; conditions: ATCC 12228, 20 h; method in brief: as §1
Staphylococcus aureus [14] = assay: Antimicrobial activity against CA-methicillin-resistant Staphylococcus aureus W48 ST217 incubated for 20 hrs by microdilution method; conditions: W48 ST217, 20 h
Staphylococcus aureus [15] = assay: Antimicrobial activity against CA-methicillin-resistant Staphylococcus aureus W4 ST338 incubated for 20 hrs by microdilution method; type: functional; conditions: W4 ST338, 20 h; method in brief: as §2
Staphylococcus aureus [16] = assay: Bactericidal activity against Staphylococcus aureus ATCC 25923 at 4 times MIC preincubated for up to 24 hrs followed by replating on agar plate and measured after overnight incubation by time-kill; type: functional, organism-based
[17] = Antimicrobial activity against Staphylococcus saprophyticus ATCC 15305 incubated for 20 hrs by microdilution method; type: functional, Staphylococcus saprophyticus subsp. saprophyticus; conditions: ATCC 15305, 20 h; method in brief: as §1
Staphylococcus aureus [18] = assay: Antimicrobial activity against Staphylococcus aureus ST22 11B086169 incubated for 20 hrs by microdilution method; type: functional; conditions: ST22 11B086169, 20 h; method in brief: as §2
Streptococcus pyogenes = assay: Antimicrobial activity against Streptococcus pyogenes ATCC 19615 incubated for 20 hrs by microdilution method; type: functional; conditions: ATCC 19615, 20 h; method in brief: as §1
Staphylococcus aureus [19] = assay: Bacteriostatic activity against Staphylococcus aureus ATCC 25923 at 1/4 to 1 times MIC preincubated for up to 24 hrs followed by replating on agar plate and measured after overnight incubation by time-kill assay; type: functional, organism-based
Staphylococcus aureus [20] = assay: Antimicrobial activity against CA-methicillin-resistant Staphylococcus aureus W45 ST59 incubated for 20 hrs by microdilution method; conditions: W45 ST59, 20 h
[21] = Cytotoxicity against human A549 cells assessed as reduction in cell viability after 48 to 72 hrs by MTT assay; type: cell-based
Streptococcus agalactiae = assay: Antimicrobial activity against Streptococcus agalactiae ATCC 12386 incubated for 20 hrs by microdilution method; type: functional; conditions: ATCC 12386, 20 h; method in brief: as §1
Staphylococcus aureus [22] = assay: Antimicrobial activity against Staphylococcus aureus ATCC BAA43 incubated for 20 hrs by microdilution method; type: functional; conditions: ATCC BAA43, 20 h; method in brief: as §2
Staphylococcus aureus [23] = assay: Antimicrobial activity against Staphylococcus aureus ST239 incubated for 20 hrs by microdilution method; type: functional; conditions: CN79, 20 h; method in brief: as §2
Staphylococcus aureus [24] = assay: Antimicrobial activity against Staphylococcus aureus HA W231 ST45 incubated for 20 hrs by microdilution method; type: functional; conditions: HA W231 ST45, 20 h; method in brief: as §2
[25] = Therapeutic index, ratio of CC50 for human HaCaT cells to 1/2 times MIC for Staphylococcus aureus ATCC 25923; type: toxicity; conditions: read-out: TI
Erythrocyte = assay: Hemolytic activity against human erythrocytes at 0.1 to 10 ug/ml incubated for 45 mins; type: ADME, cell-based; conditions: 0.75 h
Method in brief: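 Hemolysis was tested on human blood cells with compound at 0.1, 1 and 10 µg/mL, judged against a nonhemolytic cut-off value.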

Structure (SMILES) | MIC (Streptococcus pneumoniae) | MIC (Pseudomonas aeruginosa) | MIC (Acinetobacter baumannii) | MIC (Enterococcus faecium) | MIC (Staphylococcus aureus [1]) | MIC [2] | inhibition (Bacillus subtilis) | MIC (Staphylococcus aureus [3]) | MIC [5] | MIC (Staphylococcus aureus [6]) | MIC (Staphylococcus aureus [7]) | MIC (Staphylococcus aureus [8]) | MIC (Staphylococcus aureus [9]) | MIC (Staphylococcus aureus [12]) | MIC [13] | MIC (Staphylococcus aureus [14]) | MIC (Staphylococcus aureus [15]) | MIC [17] | MIC (Staphylococcus aureus [18]) | MIC (Streptococcus pyogenes) | other results
CC(C)(C)c1ccccc1/N=C/c1cc([N+](=O)[O-])ccc1O | 64 µg/mL (≈ 215 µM) | > 256 µg/mL | > 256 µg/mL | > 256 µg/mL | 4 µg/mL (≈ 13.4 µM) | > 256 µg/mL | 16.8% | 16 µg/mL (≈ 53.6 µM) |  |  |  |  |  |  |  |  |  |  |  |  | Activity (Bacteria): Active
O=[N+]([O-])c1ccc(O)c(CNc2ccccc2Cl)c1 | 8 µg/mL (≈ 28.7 µM) | > 256 µg/mL | 128 µg/mL (≈ 459 µM) | 32 µg/mL (≈ 115 µM) | 2 µg/mL (≈ 7.18 µM) | 256 µg/mL (≈ 919 µM) | 31% | 2 µg/mL (≈ 7.18 µM) | 32 µg/mL (≈ 115 µM) | 4 µg/mL (≈ 14.4 µM) | 4 µg/mL (≈ 14.4 µM) | 8 µg/mL (≈ 28.7 µM) | 4 µg/mL (≈ 14.4 µM) | 4 µg/mL (≈ 14.4 µM) | 8 µg/mL (≈ 28.7 µM) | 4 µg/mL (≈ 14.4 µM) | 4 µg/mL (≈ 14.4 µM) | 8 µg/mL (≈ 28.7 µM) | 4 µg/mL (≈ 14.4 µM) | 16 µg/mL (≈ 57.4 µM) | selectivity ratio [4]: 6; Papp A→B [10]: 16.1 ×10⁻⁶ cm/s; CC50 [11]: 20.1 µM; Activity (Staphylococcus aureus [16]): Active; Activity (Staphylococcus aureus [19]): Active; MIC (Staphylococcus aureus [20]): 8 µg/mL (≈ 28.7 µM); CC50 [21]: 22.5 µM; MIC (Streptococcus agalactiae): 32 µg/mL (≈ 115 µM); MIC (Staphylococcus aureus [22]): 2 µg/mL (≈ 7.18 µM); MIC (Staphylococcus aureus [23]): 8 µg/mL (≈ 28.7 µM); MIC (Staphylococcus aureus [24]): 4 µg/mL (≈ 14.4 µM); selectivity ratio [25]: 6; Activity (Erythrocyte): Non-Toxic
C#Cc1cccc(NCc2cc([N+](=O)[O-])cc(Br)c2O)c1 | 32 µg/mL (≈ 92.2 µM) | > 256 µg/mL | 256 µg/mL (≈ 737 µM) | 64 µg/mL (≈ 184 µM) | 2 µg/mL (≈ 5.76 µM) | > 256 µg/mL | 99.6% | 2 µg/mL (≈ 5.76 µM) | 64 µg/mL (≈ 184 µM) | 2 µg/mL (≈ 5.76 µM) | 2 µg/mL (≈ 5.76 µM) | 16 µg/mL (≈ 46.1 µM) | 4 µg/mL (≈ 11.5 µM) | 4 µg/mL (≈ 11.5 µM) | 4 µg/mL (≈ 11.5 µM) | 2 µg/mL (≈ 5.76 µM) | 2 µg/mL (≈ 5.76 µM) | 16 µg/mL (≈ 46.1 µM) | 4 µg/mL (≈ 11.5 µM) | 32 µg/mL (≈ 92.2 µM) | selectivity ratio [4]: 27; CC50 [11]: 72.2 µM; MIC (Staphylococcus aureus [20]): 2 µg/mL (≈ 5.76 µM); CC50 [21]: 79.1 µM; MIC (Streptococcus agalactiae): 32 µg/mL (≈ 92.2 µM); MIC (Staphylococcus aureus [22]): 2 µg/mL (≈ 5.76 µM); MIC (Staphylococcus aureus [23]): 4 µg/mL (≈ 11.5 µM); MIC (Staphylococcus aureus [24]): 2 µg/mL (≈ 5.76 µM); selectivity ratio [25]: 25
O=[N+]([O-])c1ccc(O)c(CNc2cccc(Cl)c2)c1 | 8 µg/mL (≈ 28.7 µM) | > 256 µg/mL | 128 µg/mL (≈ 459 µM) | 32 µg/mL (≈ 115 µM) | 4 µg/mL (≈ 14.4 µM) | 256 µg/mL (≈ 919 µM) | 34.9% | 4 µg/mL (≈ 14.4 µM) | 32 µg/mL (≈ 115 µM) | 8 µg/mL (≈ 28.7 µM) | 8 µg/mL (≈ 28.7 µM) | 8 µg/mL (≈ 28.7 µM) | 8 µg/mL (≈ 28.7 µM) | 8 µg/mL (≈ 28.7 µM) | 8 µg/mL (≈ 28.7 µM) | 8 µg/mL (≈ 28.7 µM) | 8 µg/mL (≈ 28.7 µM) | 16 µg/mL (≈ 57.4 µM) | 4 µg/mL (≈ 14.4 µM) | 16 µg/mL (≈ 57.4 µM) | Papp A→B [10]: 14.9 ×10⁻⁶ cm/s; MIC (Staphylococcus aureus [20]): 8 µg/mL (≈ 28.7 µM); MIC (Streptococcus agalactiae): 32 µg/mL (≈ 115 µM); MIC (Staphylococcus aureus [22]): 4 µg/mL (≈ 14.4 µM); MIC (Staphylococcus aureus [23]): 16 µg/mL (≈ 57.4 µM); MIC (Staphylococcus aureus [24]): 8 µg/mL (≈ 28.7 µM); Activity (Erythrocyte): Non-Toxic
